Reference: ChEMBL document CHEMBL5724801, “EUbOPEN Chemogenomics Library - Multiplex” (2024)
Values joined by “and” are separate entries in the source; they are usually repeats but may differ in a detail not shown here. Equal values may be shown once.

Legend:
HEK-293T = assay: Multiplex assay against HEK293T; type: toxicity, cell-based; settings: human
How it was run: (§1)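 Cells were classed with CellPathfinder machine-learning gating, first as Hoechst high-intensity objects or normal cells, then (normal cells) as healthy, pyknosed or fragmented nuclei, and finally (pyknosed cells) as mitotic or apoptotic. Staining of live cells at seeding used Hoechst33342, BioTracker Green Microtubule Cytoskeleton Dye, MitoTracker Red and Annexin V Alexa Fluor 680, with imaging on a CQ1 microscope at 37°C and 5% CO2 after compound addition. Tubulin, mitochondrial-mass and membrane-permeability phenotypes are per cents of healthy-nucleus cells.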

U2OS = assay: Multiplex assay against U2OS; type: toxicity, cell-based; settings: human; how it was run: as §1
[1] = 12 h, 1 µM, compound concentration 1 uM
[2] = 12 h, 10 µM, compound concentration 10 uM
[3] = 24 h, 1 µM, compound concentration 1 uM
[4] = 24 h, 10 µM, compound concentration 10 uM
[5] = 48 h, 1 µM, compound concentration 1 uM
[6] = 48 h, 10 µM, compound concentration 10 uM

## Cc1c(-c2cc(-c3ccccc3Cl)no2)cnn1C1CCNCC1.Cl
HEK-293T; [1]
  Population Apoptotic (%): 10.39% and 11.29%
  Population Fragmented Nuclei (%): 3.59% and 2.19%
  Population Hoechst High Intensity Objects (%): 0.28% and 0%
  Population Membrane Permeable-Phenotype (%): 0%
  Population Mitochondria Different-Phenotype (%): 33.33% and 20%
  Population Mitotic Cells (%): 89.61% and 88.71%
  Population Normal (%): 99.72% and 100%
  Population Pyknosed Nuclei (%): 42.54% and 90.51%
  Population Tubulin-Different-Phenotype (%): 9.74% and 20%
  Total Cell Count: 363 and 137
HEK-293T; [2]
  Population Apoptotic (%): 15.64% and 14.06%
  Population Fragmented Nuclei (%): 1.78% and 2.96%
  Population Hoechst High Intensity Objects (%): 0.44% and 0%
  Population Membrane Permeable-Phenotype (%): 2.38% and 0%
  Population Mitochondria Different-Phenotype (%): 42.86% and 33.33%
  Population Mitotic Cells (%): 84.36% and 85.94%
  Population Normal (%): 99.56% and 100%
  Population Pyknosed Nuclei (%): 79.56% and 94.81%
  Population Tubulin-Different-Phenotype (%): 78.57% and 100%
  Total Cell Count: 226 and 135
HEK-293T; [3]
  Population Apoptotic (%): 16.36% and 12.04%
  Population Fragmented Nuclei (%): 2.54% and 2.07%
  Population Healthy Nuclei (%): 62.58% and 23.45%
  Population Hoechst High Intensity Objects (%): 0.21% and 0.68%
  Population Membrane Permeable-Phenotype (%): 1.35% and 0%
  Population Mitochondria Different-Phenotype (%): 20.61% and 26.47%
  Population Mitotic Cells (%): 83.64% and 87.96%
  Population Normal (%): 99.79% and 99.32%
  Population Pyknosed Nuclei (%): 34.88% and 74.48%
  Population Tubulin-Different-Phenotype (%): 23.31% and 17.65%
HEK-293T; [4]
  Population Apoptotic (%): 46.71% and 55.88%
  Population Fragmented Nuclei (%): 1.42% and 2.05%
  Population Hoechst High Intensity Objects (%): 1.85% and 0.68%
  Population Membrane Permeable-Phenotype (%): 0% and 14.29%
  Population Mitochondria Different-Phenotype (%): 78.57% and 57.14%
  Population Mitotic Cells (%): 53.29% and 44.12%
  Population Normal (%): 98.15% and 99.32%
  Population Pyknosed Nuclei (%): 78.77% and 93.15%
  Population Tubulin-Different-Phenotype (%): 92.86% and 85.71%
  Total Cell Count: 216 and 147
HEK-293T; [5]
  Population Apoptotic (%): 12.5% and 24.62%
  Population Fragmented Nuclei (%): 3.19% and 2.61%
  Population Healthy Nuclei (%): 82.92% and 54.9%
  Population Hoechst High Intensity Objects (%): 0% and 1.29%
  Population Membrane Permeable-Phenotype (%): 4.07% and 0%
  Population Mitochondria Different-Phenotype (%): 28.52% and 35.71%
  Population Mitotic Cells (%): 87.5% and 75.38%
  Population Normal (%): 100% and 98.71%
HEK-293T; [6]
  Population Apoptotic (%): 59.7% and 87.84%
  Population Fragmented Nuclei (%): 1.25% and 4.94%
  Population Hoechst High Intensity Objects (%): 2.44% and 0%
  Population Membrane Permeable-Phenotype (%): 0.97% and 0%
  Population Mitochondria Different-Phenotype (%): 87.38% and 100%
  Population Normal (%): 97.56% and 100%
  Population Pyknosed Nuclei (%): 55.83% and 91.36%
  Population Tubulin-Different-Phenotype (%): 73.79% and 100%
  Total Cell Count: 246 and 162
U2OS; [1]
  Population Apoptotic (%): 35.85% and 50%
  Population Fragmented Nuclei (%): 2.99% and 1.04%
  Population Healthy Nuclei (%): 85.68% and 82.29%
  Population Hoechst High Intensity Objects (%): 0%
  Population Membrane Permeable-Phenotype (%): 0.5% and 3.8%
  Population Mitochondria Different-Phenotype (%): 0% and 8.86%
  Population Mitotic Cells (%): 64.15% and 50%
  Population Normal (%): 100%
  Population Pyknosed Nuclei (%): 11.32% and 16.67%
  Population Tubulin-Different-Phenotype (%): 1.5% and 1.9%
  Total Cell Count: 468 and 192
U2OS; [2]
  Population Apoptotic (%): 35.61% and 27.88%
  Population Fragmented Nuclei (%): 0.94% and 2.96%
  Population Healthy Nuclei (%): 57.68% and 20%
  Population Hoechst High Intensity Objects (%): 0%
  Population Membrane Permeable-Phenotype (%): 28.26% and 22.22%
  Population Mitotic Cells (%): 64.39% and 72.12%
  Population Normal (%): 100%
  Population Pyknosed Nuclei (%): 41.38% and 77.04%
  Population Tubulin-Different-Phenotype (%): 85.87% and 88.89%
  Total Cell Count: 319 and 135
U2OS; [3]
  Population Apoptotic (%): 37.5% and 39.02%
  Population Fragmented Nuclei (%): 2.05% and 3.23%
  Population Healthy Nuclei (%): 87.85% and 80.24%
  Population Hoechst High Intensity Objects (%): 0%
  Population Membrane Permeable-Phenotype (%): 0.18% and 2.01%
  Population Mitochondria Different-Phenotype (%): 0.18% and 7.54%
  Population Mitotic Cells (%): 62.5% and 60.98%
  Population Normal (%): 100%
  Population Pyknosed Nuclei (%): 10.09% and 16.53%
  Population Tubulin-Different-Phenotype (%): 1.08% and 1.51%
  Total Cell Count: 634 and 248
